Data from ChEMBL document CHEMBL3243952, “Antagonists of vitamin B6. Simultaneous and stepwise modification of the 2 and 4 positions” (J Med Chem, 1977).
Activity calls are given as the source filed them. The calls are words filed in the database; no cut-off is given here.

Tests used:
[1] = tested on: TA3; test: Growth inhibition of mouse TA3 cells after 3 days incubation in presence of 10^-7 M pyridoxal; type: functional; settings: for IC50: Mus musculus, TA3, 72 h, read-out: ID50 (the source's name)
Summary of the method: (§1)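 Mouse mammary adenocarcinoma TA3 cells were grown in stationary upright tubes with 10% horse serum and pyridoxal at 10⁻⁷ M (minimal growth) or 10⁻⁵ M. The inoculum was 50 000 cells, with compound added in an equal volume of medium. Cells were incubated for 3 days, and growth was read by protein assay. Five tubes were used per concentration, with repeats for active compounds. The 50% inhibitory concentration was derived.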

[2] = tested on: TA3; test: Growth inhibition of mouse TA3 cells after 3 days incubation in presence of 10^-5 M pyridoxal; type: functional; summary of the method: as §1
[3] = tested on: TA3; test: Growth inhibition of mouse TA3 cells at 10^-4 M after 3 days incubation in presence of 10^-7 M pyridoxal; type: functional
[4] = biological target: T1, Pyridoxal kinase (Homo sapiens, UniProt O00764); test: Noncompetitive inhibition of pyridoxal phosphokinase (unknown origin) using ATP-gamma-[32P]
T1 sequence (O00764 whole entry): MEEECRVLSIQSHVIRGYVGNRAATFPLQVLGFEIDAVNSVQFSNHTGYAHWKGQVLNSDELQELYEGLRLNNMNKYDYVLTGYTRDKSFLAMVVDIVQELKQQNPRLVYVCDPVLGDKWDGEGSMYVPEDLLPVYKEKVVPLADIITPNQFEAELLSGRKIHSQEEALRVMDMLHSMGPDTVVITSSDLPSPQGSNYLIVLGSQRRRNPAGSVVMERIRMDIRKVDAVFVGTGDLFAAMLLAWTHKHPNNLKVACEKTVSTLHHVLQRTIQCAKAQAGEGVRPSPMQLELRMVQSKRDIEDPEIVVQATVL

In the case of `Cc1ncc(CO)c(C)c1O`, the ID50 [1] is reported as 6.8 ×10⁻⁸ M and the inhibition [2] is reported as “inactive”.

With `Cc1c(CO)cnc(/C=N/NC(N)=S)c1O` the IC50 [1] was 2.7 µM and the inhibition [2] was “Active”.

For `Cc1c(CO)cnc(CO)c1O`, the inhibition [3] was “inactive”.

`C=Cc1ncc(COP(=O)(O)O)c(C)c1O` gave an ID50 [1] of 3.8 ×10⁻⁵ M and an ID50 [2] of 1.8 ×10⁻⁴ M.

`C=Cc1ncc(CO)c(C=C)c1O.Cl` gave an IC50 [1] of 6.8 µM and an ID50 [2] of 3.2 ×10⁻⁵ M.

Compound `Cc1c(CO)cnc(C=O)c1O` has an ID50 [1] of 6 ×10⁻⁵ M and an ID50 [2] of 1.6 ×10⁻⁴ M.

In the case of `Cc1c(CO)cnc(/C=N/O)c1O`, the “inhibition (INH)” value [3] is reported as 40%.

Work on `C=Cc1ncc(CO)c(C)c1O.Cl` yielded an IC50 [1] of 3 µM, a Ki [4] of 68.1 µM and an ID50 [2] of 3.2 ×10⁻⁵ M.

For `C=Cc1c(CO)cnc(C)c1O`, the IC50 [1] was 0.0025 µM and the inhibition [2] was “inactive”.

For `C=Cc1ncc(COP(=O)(O)O)c(C=C)c1O`, the inhibition [3] was “inactive”.

In the case of `C=Cc1c(CO)cnc(CO)c1O`, the inhibition [3] is reported as “inactive”.

With `C=Cc1ncc(CO)c(CO)c1O` the IC50 [1] was 9.4 µM and the inhibition [2] was “Active”.
